# In the library only some 4.2% were active in any assay of this set; here they are far more common.
# SKKanGAS inh: S. pyogenes SKKanGAS growth inhibitors in kanamycin, primary screen, streptokinase expression inhibitor project, SKKanGAS strain, BacTiter-Glo luminescence; 6 h; inhibition, % at 7.5 µM; hit rate 1.3% among 300,000;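 active means mean replicate score, as percent of positive control median, at least 50; inconclusive means mean below 50 but one replicate at or above 50; inactive means mean and every replicate below 50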;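 further: strain carries kanamycin resistance gene driven by streptokinase promoter and grows in 40 µg/ml kanamycin; loss of luminescence reflects streptokinase promoter inhibition or plain growth inhibition; 0% = median of DMSO wells and 100% = positive control at its reference dose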
# Ins promoter up: insulin promoter activators in MIN6 cells, imaging, high-content screening, mouse beta cells; MIN6 insulin promoter-GFP reporter; hits give high values; z-score at 5 µM; hit rate 0.3% among 190,000; AID 1625, 2009;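 active means z-score above 3 at 5 µM with at least 500 cells counted in the well; inconclusive means wells under 500 cells, flagged as cytotoxic or low count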
# WT yeast gro inh: growth inhibition of WT strain, primary screen, mitochondrial fusion inhibitor project, WT and mutant strains, chemical genetic; mitochondrial fusion phenotypic screen; AID 1362, 2008; inhibition, % at 10 µM; hit rate 2.1% among 190,000; in the data active means inhibition above about 58%; tested in S. cerevisiae
# KCC2 mod: KCC2 cotransporter modulators, thallium flux, primary screen, cell-based, HEK293 KCC2, FluoZin-2 fluorescence, MLSMR | B-score of Tl+ flux slope (higher = more flux/activation; lower = inhibition) at 10 µM | KCC2 cells, thallium flux FluoZin-2 fluorescence | AID 1456, 2008 | hit rate 2.2% among 190,000 | Solute carrier family 12 member 5 (Homo sapiens), Q9H2X9;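 active means thallium flux slope and its plate-corrected score both differing from the plate sample mean at a set confidence after two filtering rounds, in either direction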;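 further: slope of fluorescence scaled to starting intensity during 10 to 20 s after thallium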
# Target sequence (Q9H2X9 whole entry, looked up): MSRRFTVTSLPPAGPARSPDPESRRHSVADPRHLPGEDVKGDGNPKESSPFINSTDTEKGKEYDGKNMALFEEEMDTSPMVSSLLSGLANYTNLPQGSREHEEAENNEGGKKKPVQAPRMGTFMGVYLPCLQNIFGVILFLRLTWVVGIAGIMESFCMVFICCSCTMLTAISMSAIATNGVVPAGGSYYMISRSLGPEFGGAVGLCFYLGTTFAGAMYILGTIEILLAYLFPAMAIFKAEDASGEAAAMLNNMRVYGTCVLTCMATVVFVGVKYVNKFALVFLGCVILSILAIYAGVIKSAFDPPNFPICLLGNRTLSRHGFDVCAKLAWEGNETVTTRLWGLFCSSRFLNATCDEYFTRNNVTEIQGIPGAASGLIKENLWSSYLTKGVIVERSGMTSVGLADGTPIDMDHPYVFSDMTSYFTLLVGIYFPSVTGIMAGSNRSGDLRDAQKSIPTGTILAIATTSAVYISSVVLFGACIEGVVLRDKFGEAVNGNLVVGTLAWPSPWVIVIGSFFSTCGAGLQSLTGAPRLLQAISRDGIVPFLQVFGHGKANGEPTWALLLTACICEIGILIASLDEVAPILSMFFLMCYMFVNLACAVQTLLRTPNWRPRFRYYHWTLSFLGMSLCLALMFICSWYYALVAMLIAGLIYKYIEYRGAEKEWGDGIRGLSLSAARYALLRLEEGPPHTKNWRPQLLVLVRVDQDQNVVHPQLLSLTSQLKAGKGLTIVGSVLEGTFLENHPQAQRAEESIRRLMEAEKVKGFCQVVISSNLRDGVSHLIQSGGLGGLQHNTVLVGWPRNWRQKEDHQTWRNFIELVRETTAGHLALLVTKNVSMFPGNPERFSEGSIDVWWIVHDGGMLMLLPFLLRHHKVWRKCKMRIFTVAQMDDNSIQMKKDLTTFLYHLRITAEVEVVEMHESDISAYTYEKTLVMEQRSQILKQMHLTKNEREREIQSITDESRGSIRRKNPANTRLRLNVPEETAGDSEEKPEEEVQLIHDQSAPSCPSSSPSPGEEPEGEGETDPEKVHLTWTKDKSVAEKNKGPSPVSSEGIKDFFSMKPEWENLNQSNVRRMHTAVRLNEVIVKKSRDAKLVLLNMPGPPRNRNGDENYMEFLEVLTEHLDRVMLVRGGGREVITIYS
# Rad51 HR inh: human RAD51 strand exchange inhibitors, primary screen, biochemical, fluorescence | hRad51 DNA strand exchange, fluorescence dequenching | AID 1385, 2008 | hit rate 0.085% among 200,000 | inhibition, % at 10 µM | DNA repair protein RAD51 homolog 1 (Homo sapiens), Q06609;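 active means inhibition above 40% at the single screening dose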;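 further: 0% = DMSO control wells and 100% = blanks with heterologous ssDNA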
#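 Test system – preformed human Rad51 ssDNA filaments · Reagent – Donor/quencher-labelled 47-bp dsDNA substrate · Incubation – 37 °C 15-min filament assembly, 30-min compound preincubation, 15-min exchange · Signal – FRET fluorescence dequenching, excitation 485 nm, emission 520 nm · Read-out – percent inhibition from fluorescence, normalised to plate control and blank means · Benchmarks – plate control and blank wells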
# Autophagy mod: autophagy modulators in MEF cells, primary screen, imaging, high-content, MEF GFP-LC3; MEF GFP-LC3 puncta imaging; test concentration mostly 10 µM; calls only at 10 µM (by protocol); hit rate 0.98% among 190,000; AID 463193, 2010;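 active means percentage of spot-positive cells more than 3 SD above its plate mean, without a fluorescence outlier flag or 80% toxicity; inconclusive means no clear call, values can overlap the other calls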;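 further: spot-positive cell cutoff set from DMSO-treated cells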
# * hit, by the source's call; i = inactive; ? = inconclusive; · = not tested or not shown; + = active, no number.
SMILES,SKKanGAS inh,Ins promoter up,WT yeast gro inh,KCC2 mod,Rad51 HR inh,Autophagy mod
COc1ccc(Br)cc1[C@H]1[C@@H]2C=CCC[C@@]2(C)C(=O)N1Cc1ccccc1,?,·,·,-0.41,-4,·
COc1cc(Cn2nnc3ccccc32)cc(Br)c1O,-10,·,·,·,·,·
N#CC(C(=O)NC1CC1)c1nc2ccccc2nc1N1CCCC1 (stereo not drawn),·,1.8,0,-0.68,-6,i
COc1ccc(/C=C/c2nc3ccccc3c(=O)o2)cc1,14,·,·,·,·,·
Cc1coc2c1C(=O)C(=O)c1c-2ccc2c1CCCC2(C)C,42,0.46,73*,-0.054,5,i
COc1cc(/C=C/c2cc(C(F)(F)F)[nH]c(=O)n2)cc(OC)c1OC,·,1.7,7,-2.1,-1,i
CCN1CCN(c2cc3c(cc2F)c(=O)c(C(=O)O)cn3C2CC2)CC1,103*,·,6,2.1,-2,i
Cc1nn(-c2ccccc2)nc1CNC(=O)C1CCC1,-2,-1.6,·,0.35,6,·
O=C(N/N=C/c1cccc(Cl)c1)C(c1ccncc1)N1CCOCC1 (stereo not drawn),9,1,·,1.3,·,·
COc1ccc(NC(=O)C(OC(=O)c2cnc(C)cn2)c2ccccc2)cc1Cl (stereo not drawn),51*,·,·,·,·,·
Cc1c(C)c2ccc(OCC(=O)N3CCN(C(=O)C4COc5ccccc5O4)CC3)cc2oc1=O (stereo not drawn),2,·,·,·,·,·
COC(=O)c1ccc(NC(=O)CCN2CCN(c3ccccc3)CC2)cc1,10,-0.38,11,-1.5,0,+
CC(C)(C)C(=O)NC(=S)N1CCCC1,3,·,6,0.47,4,i
COc1cccc(NC(=O)c2cc(-c3cccnc3)nc3c(Cl)cccc23)c1,4,-0.11,24,·,45*,i
COc1ccc(S(=O)(=O)N2CCCC2C(=O)n2nc(C)cc2C)cc1 (stereo not drawn),1,-0.24,11,-0.53,·,i
Cn1c(=O)c2c(O)c(Cc3ccccc3)c(=O)[nH]c2n(C)c1=O,16,0.17,8,1,·,i
O=C(O)C1CCN(C(=O)c2ccccc2N2C(=O)[C@@H]3Cc4c([nH]c5ccccc45)C(c4cccc(Cl)c4)N3C2=O)CC1 (stereo partly drawn),24,·,·,·,·,·
COc1cc(Cc2cnc(N)nc2N)cc(OC)c1OC,51*,0.16,-17,-0.53,-7,i
O=c1oc2cc(Oc3c([N+](=O)[O-])cc(C(F)(F)F)cc3[N+](=O)[O-])ccc2c2c1CCCC2,6,0.03,62*,-0.5,-5,i
COc1cc(-c2nc(-c3ccc4c(c3)-c3ccccc3S4(=O)=O)c(-c3ccccc3)[nH]2)cc(OC)c1O,66*,-2.5,11,·,-7,i
O=C(CSc1ccccc1C(=O)O)NC1CCCCCC1,-4,-0.08,·,1.4,2,·
CCOc1ccc(N2CC(C(=O)Nc3ccccc3C(=O)N3CCOCC3)CC2=O)cc1 (stereo not drawn),-1,·,·,·,·,·
CC(C(=O)Nc1ccccc1-c1ccccc1)N1CCN(C(=O)c2ccccc2)CC1 (stereo not drawn),-7,0,·,-0.1,·,·
O=C1/C(=C/c2ccc(N3CCCC3)cc2)NC(=S)N1C1CC1,27,·,37,1,5,+
CCN(C(=O)COC(=O)c1cncc(Br)c1)C1CCS(=O)(=O)C1 (stereo not drawn),-10,0.24,-4,0.65,2,i
SMILES,SKKanGAS inh,Ins promoter up,WT yeast gro inh,KCC2 mod,Rad51 HR inh,Autophagy mod
O=C(NCCNC(=O)C(c1ccccc1)c1ccccc1)c1ccco1,-6,0.33,17,-0.55,8,i
O=C(Cn1cnc2ccccc2c1=O)c1ccc(OC(F)F)cc1,-26,·,·,·,·,·
C[C@H]1O[C@@H](n2cc(F)c(=O)[nH]c2=O)[C@H](O)[C@@H]1O,-1,·,·,·,·,·
Cc1cccc(N2CCN(C(=O)C(Cc3ccccc3)n3cccc3)CC2)c1C (stereo not drawn),15,-0.36,69*,-0.0027,-1,·
Cc1cccc(-n2ncc3c(N4CCCc5ccccc54)ncnc32)c1,5,-0.35,71*,1.7,3,i
N#Cc1ccc(COC(=O)c2ccc(N3CCCC3)c([N+](=O)[O-])c2)cc1,-8,0.72,39,-0.78,3,i
O=C(NC(=S)NCc1cccnc1)c1cc(Br)ccc1Cl,2,·,·,·,·,·
O=C(Nc1cccc(F)c1)N(Cc1ccc(Cl)cc1)CC(O)C(F)(F)F (stereo not drawn),6,-0.14,71*,0.41,34,i
COCCN(C(=S)Nc1c(C)cc(C)cc1C)C(C)c1cccs1 (stereo not drawn),-7,0.76,65*,-1.5,-9,i
Cc1c(C(=O)Nc2ccc(OC(F)(F)F)cc2)sc2nc3n(c(=O)c12)CCC3,31,-0.12,-11,-0.34,-3,i
O=C(/C=C/c1ccco1)Nc1nc(-c2ccccn2)cs1,55*,1,60,-1.5,-4,i
Cc1ccc(C(=O)Nc2ccc(S(=O)(=O)NCc3ccco3)cc2)cc1,-7,0.58,66*,0.79,1,i
S=C(Nc1cccc2ccccc12)NC1CCCCC1,7,1.3,75*,-0.0035,7,i
COc1ccccc1NS(=O)(=O)c1ccc2ccccc2c1,-4,·,·,·,·,·
O=C(Nc1cc(Cl)ccc1N1CCCCC1)c1cccs1,17,·,35,-1.3,1,i
COc1ccc(C(=O)c2c(C(F)(F)F)oc3c2C(=O)c2ccccc2C3=O)cc1,97*,-5,92*,1.1,10,i
CS(=O)(=O)N1CCc2cc(C(=O)Nc3ccc(COCC(F)(F)F)cc3)ccc21,-2,·,·,·,·,·
CCCCCC(=O)O[C@]1(C(C)=O)CC[C@H]2[C@@H]3CCC4=CC(=O)CC[C@]4(C)[C@H]3CC[C@@]21C,9,·,74*,-1.1,-2,i
COc1cccc(N/C(C)=C/C(=O)c2ccc(Br)cc2)c1,-13,0.15,65*,1.5,2,i
Cc1cc(C)nc(NC(=O)c2ccc(COc3ccccc3Cl)cc2)c1,18,-1.1,65*,0.21,-63,i
